{"source": "paper PMC9817006", "about": "(Journal of psychopharmacology (Oxford, England), 2022)", "key": {"ICR mice": {"test_system": "ICR mice", "test": "Hot-plate test", "format": "in vivo", "outline": "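Hot plate at 55.0 °C, mouse confined in a 10 cm glass cylinder. Two control latencies taken ≥10 min apart; endpoint is a jump or paw lick. ICR mice (6/group) given test compound s.c. (0.001–0.5 mg/kg) or saline and tested 5–120 min post-dose. %MPE = (test−control)/(40−control)×100.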"}, "[1]": {"test_system": "C57BL/6J mice; β2 WT and KO mice", "test": "Locomotor activity", "format": "in vivo", "outline": "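Saline or test compound was given s.c. 15 min before mice entered photocell cages with two banks of eight beams. Beam interruptions were counted over 30 min. β2 WT and KO mice (8/group) received 0.5 mg/kg. For repeated dosing, mice (12/group) received saline or 0.01, 0.1, 0.5 or 1 mg/kg daily for 5 days, had 2 days without injection, and were challenged on day 8.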"}}}
{"smiles": "Ic1cncc(OC[C@@H]2CCN2)c1", "note": "[5IA, 5-Iodo-A-85380]", "values": [{"measurement": "Antinociceptive response, hot-plate test", "setting": "ICR mice; 0.001 mg/kg s.c., 5 min after injection", "result": "8 ± 3", "unit": "% MPE"}, {"measurement": "Antinociceptive response, hot-plate test", "setting": "ICR mice; 0.001 mg/kg s.c., 10 min after injection", "result": "10 ± 3", "unit": "% MPE"}, {"measurement": "Antinociceptive response, hot-plate test", "setting": "ICR mice; 0.001 mg/kg s.c., 15 min after injection", "result": "10 ± 5", "unit": "% MPE"}, {"measurement": "Antinociceptive response, hot-plate test", "setting": "ICR mice; 0.001 mg/kg s.c., 30 min after injection", "result": "4 ± 3", "unit": "% MPE"}, {"measurement": "Antinociceptive response, hot-plate test", "setting": "ICR mice; 0.001 mg/kg s.c., 60 min after injection", "result": "8 ± 5", "unit": "% MPE"}, {"measurement": "Antinociceptive response, hot-plate test", "setting": "ICR mice; 0.001 mg/kg s.c., 120 min after injection", "result": "11 ± 5", "unit": "% MPE"}, {"measurement": "Antinociceptive response, hot-plate test", "setting": "ICR mice; 0.01 mg/kg s.c., 5 min after injection", "result": "9 ± 3", "unit": "% MPE"}, {"measurement": "Antinociceptive response, hot-plate test", "setting": "ICR mice; 0.01 mg/kg s.c., 10 min after injection", "result": "7 ± 3", "unit": "% MPE"}, {"measurement": "Antinociceptive response, hot-plate test", "setting": "ICR mice; 0.01 mg/kg s.c., 15 min after injection", "result": "7 ± 3", "unit": "% MPE"}, {"measurement": "Antinociceptive response, hot-plate test", "setting": "ICR mice; 0.01 mg/kg s.c., 30 min after injection", "result": "5 ± 3", "unit": "% MPE"}, {"measurement": "Antinociceptive response, hot-plate test", "setting": "ICR mice; 0.01 mg/kg s.c., 60 min after injection", "result": "13 ± 6", "unit": "% MPE"}, {"measurement": "Antinociceptive response, hot-plate test", "setting": "ICR mice; 0.01 mg/kg s.c., 120 min after injection", "result": "5 ± 3", "unit": "% MPE"}, {"measurement": "Antinociceptive response, hot-plate test", "setting": "ICR mice; 0.1 mg/kg s.c., 5 min after injection", "result": "7 ± 2", "unit": "% MPE"}, {"measurement": "Antinociceptive response, hot-plate test", "setting": "ICR mice; 0.1 mg/kg s.c., 10 min after injection", "result": "6 ± 3", "unit": "% MPE"}, {"measurement": "Antinociceptive response, hot-plate test", "setting": "ICR mice; 0.1 mg/kg s.c., 15 min after injection", "result": "3 ± 2", "unit": "% MPE"}, {"measurement": "Antinociceptive response, hot-plate test", "setting": "ICR mice; 0.1 mg/kg s.c., 30 min after injection", "result": "0 ± 0", "unit": "% MPE"}, {"measurement": "Antinociceptive response, hot-plate test", "setting": "ICR mice; 0.1 mg/kg s.c., 60 min after injection", "result": "8 ± 4", "unit": "% MPE"}, {"measurement": "Antinociceptive response, hot-plate test", "setting": "ICR mice; 0.1 mg/kg s.c., 120 min after injection", "result": "14 ± 6", "unit": "% MPE"}, {"measurement": "Antinociceptive response, hot-plate test", "setting": "ICR mice; 0.5 mg/kg s.c., 5 min after injection", "result": "17 ± 5", "unit": "% MPE"}, {"measurement": "Antinociceptive response, hot-plate test", "setting": "ICR mice; 0.5 mg/kg s.c., 10 min after injection", "result": "11 ± 8", "unit": "% MPE"}, {"measurement": "Antinociceptive response, hot-plate test", "setting": "ICR mice; 0.5 mg/kg s.c., 15 min after injection", "result": "18 ± 9", "unit": "% MPE"}, {"measurement": "Antinociceptive response, hot-plate test", "setting": "ICR mice; 0.5 mg/kg s.c., 30 min after injection", "result": "10 ± 6", "unit": "% MPE"}, {"measurement": "Antinociceptive response, hot-plate test", "setting": "ICR mice; 0.5 mg/kg s.c., 60 min after injection", "result": "11 ± 7", "unit": "% MPE"}, {"measurement": "Antinociceptive response, hot-plate test", "setting": "ICR mice; 0.5 mg/kg s.c., 120 min after injection", "result": "11 ± 4", "unit": "% MPE"}, {"measurement": "Effect on acute thermal antinociception, hot plate test (in words)", "setting": "ICR mice; 0.001-0.5 mg/kg s.c., 5-120 min", "result": "no significant effect of 5IA on acute thermal antinociception in the hot plate test"}, {"measurement": "Locomotion after repeated injection, low dose (in words)", "setting": "[1]; C57BL/6J mice, 0.01 mg/kg s.c. for 5 days, vs vehicle", "result": "stimulant effects on locomotion at days 3 and 5"}, {"measurement": "Locomotion after repeated injection, higher doses (in words)", "setting": "[1]; C57BL/6J mice, 0.5 and 1 mg/kg s.c. for 5 days, days 1 and 2, vs vehicle", "result": "depressive effects at higher doses (0.5 and 1 mg/kg)"}, {"measurement": "Tolerance to locomotor depressant effects (in words)", "setting": "[1]; C57BL/6J mice, repeated injection of higher doses", "result": "Tolerance to the depressant effects of higher doses of 5IA developed progressively after day 2"}, {"measurement": "Attenuation of locomotion in β2 WT vs KO mice (in words)", "setting": "[1]; β2 WT and KO mice, 0.5 mg/kg s.c.", "result": "this effect was only observed in β2 WT mice and not in β2 KO mice"}]}
